Measured values: ChEMBL document CHEMBL2412986, “Design, synthesis and evaluation of novel 2-hydroxypyrrolobenzodiazepine-5,11-dione analogues as potent angiotensin converting enzyme (ACE) inhibitors” (Bioorg Med Chem, 2013)

Tests used:
[1] = biological target: T1, Angiotensin-converting enzyme (Oryctolagus cuniculus) (UniProt P12822); experiment: Inhibition of rabbit lung ACE assessed as hydrolysis of hippuryl-histidyl-leucine to hippuric acid and histidyl-leucine at 1 uM after 30 mins relative to control
T1 sequence (whole entry): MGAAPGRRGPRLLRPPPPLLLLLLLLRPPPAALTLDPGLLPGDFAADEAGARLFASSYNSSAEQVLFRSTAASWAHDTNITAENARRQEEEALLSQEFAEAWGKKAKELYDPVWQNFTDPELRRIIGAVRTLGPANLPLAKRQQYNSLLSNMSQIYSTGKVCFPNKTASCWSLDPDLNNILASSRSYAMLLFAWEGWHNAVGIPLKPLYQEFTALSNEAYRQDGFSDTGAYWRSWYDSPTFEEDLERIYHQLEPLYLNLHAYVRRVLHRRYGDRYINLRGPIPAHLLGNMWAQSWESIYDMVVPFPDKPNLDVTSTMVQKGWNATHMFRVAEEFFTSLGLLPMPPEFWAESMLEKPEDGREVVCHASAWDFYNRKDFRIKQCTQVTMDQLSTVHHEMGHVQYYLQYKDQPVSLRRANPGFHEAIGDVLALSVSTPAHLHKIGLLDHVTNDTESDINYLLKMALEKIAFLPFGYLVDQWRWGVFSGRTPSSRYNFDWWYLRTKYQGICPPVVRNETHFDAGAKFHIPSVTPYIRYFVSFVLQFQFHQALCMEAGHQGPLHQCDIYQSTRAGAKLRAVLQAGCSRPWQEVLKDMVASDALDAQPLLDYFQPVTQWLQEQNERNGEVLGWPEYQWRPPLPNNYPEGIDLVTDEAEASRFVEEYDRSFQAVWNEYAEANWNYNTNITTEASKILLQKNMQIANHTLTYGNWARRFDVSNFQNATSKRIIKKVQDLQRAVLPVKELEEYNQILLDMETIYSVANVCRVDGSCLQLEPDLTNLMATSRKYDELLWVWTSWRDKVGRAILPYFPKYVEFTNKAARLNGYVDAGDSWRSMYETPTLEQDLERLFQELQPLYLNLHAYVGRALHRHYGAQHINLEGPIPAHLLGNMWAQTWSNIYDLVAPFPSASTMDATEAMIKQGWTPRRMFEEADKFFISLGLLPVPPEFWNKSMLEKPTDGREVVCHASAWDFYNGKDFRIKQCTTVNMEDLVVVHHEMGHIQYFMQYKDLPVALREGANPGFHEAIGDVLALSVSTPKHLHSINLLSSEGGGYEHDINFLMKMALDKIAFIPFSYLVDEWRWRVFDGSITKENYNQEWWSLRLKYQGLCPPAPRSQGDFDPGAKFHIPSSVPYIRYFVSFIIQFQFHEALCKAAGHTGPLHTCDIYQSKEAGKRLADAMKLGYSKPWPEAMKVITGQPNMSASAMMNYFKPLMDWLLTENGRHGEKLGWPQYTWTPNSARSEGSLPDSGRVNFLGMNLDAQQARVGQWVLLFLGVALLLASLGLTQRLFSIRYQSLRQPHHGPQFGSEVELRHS
Method in brief: (§1)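 Enzyme is the supernatant of rabbit lung acetone powder homogenized in 0.05 M sodium borate pH 8.2 with 0.3 M NaCl and 0.5% Triton X-100 at 4 °C, spun 15,000 rpm for 60 min. Reaction uses borate/NaCl buffer and 5 mM HHL stock, 30 min at 37 °C. Hippuric acid read colorimetrically at 410 nm, in triplicate. % inhibition = 100 − (A_test/A_control)×100. Single-point screen at 1.0 µM; IC₅₀ from plots of % inhibition against serial concentrations.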

[2] = Ratio of IC50 for rabbit lung ACE to IC50 for HEK293 cells
[3] = Ratio of IC50 for rabbit lung ACE to IC50 for human A549 cells
A549 = experiment: Cytotoxicity against human A549 cells assessed as cell survival after 24 hrs by MTT assay; assay type: cell-based; details: A549, 24 h
Method in brief: (§2)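 HEK 293 (normal) and A549 (cancer) cells seeded at 1×10^4 cells/well in DMEM with 10% FBS, grown 24 h at 37 °C under CO₂, then exposed to compounds alongside vehicle control for 24 h. MTT (5 mg/mL, 10 µl) added for 4 h, formazan dissolved in DMSO, absorbance read at 540 nm. Survival relative to control cells; EC₅₀ by probit analysis.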

[4] = biological target: T2, Angiotensin-converting enzyme (Oryctolagus cuniculus, UniProt P12822); experiment: Inhibition of rabbit lung ACE assessed as hydrolysis of hippuryl-histidyl-leucine to hippuric acid and histidyl-leucine after 30 mins; method in brief: as §1
T2 sequence (P12822 whole entry): T1 sequence (whole entry)

HEK293 = experiment: Cytotoxicity against HEK293 cells assessed as cell survival after 24 hrs by MTT assay; assay type: cell-based; details: Homo sapiens, HEK293, 24 h; method in brief: as §2

CCOC(=O)CN1C(=O)[C@@H]2C[C@@H](O)CN2C(=O)c2ccccc21
inhibition [1]: 28%

O=C1[C@@H]2C[C@@H](O)CN2C(=O)c2ccccc2N1Cc1cccc(Cl)c1
inhibition [1]: 28%

COc1cc(CN2C(=O)[C@@H]3C[C@@H](O)CN3C(=O)c3ccccc32)cc(OC)c1OC
Ratio IC50 [2]: 1000
Ratio IC50 [3]: 1000
IC50 (A549): 419 µM
IC50 [4]: 0.376 µM
inhibition [1]: 91%
IC50 (HEK293): 331 µM

CCOC(=O)[C@H](CCc1ccccc1)N[C@@H](C)C(=O)N1[C@H](C(=O)O)C[C@@H]2CCC[C@@H]21 [RAMIPRIL]
IC50 (A549): 392 µM
IC50 [4]: 0.253 µM
IC50 (HEK293): 414 µM

O=C(CN1C(=O)[C@@H]2C[C@@H](O)CN2C(=O)c2ccccc21)c1ccc(Br)cc1
inhibition [1]: 28%

CC(=O)CN1C(=O)[C@@H]2C[C@@H](O)CN2C(=O)c2ccccc21
inhibition [1]: 28%

O=C1[C@@H]2C[C@@H](O)CN2C(=O)c2ccccc2N1Cc1ccc(Cl)c(F)c1
inhibition [1]: 28%

O=C(CN1C(=O)[C@@H]2C[C@@H](O)CN2C(=O)c2ccccc21)c1ccc(Cl)cc1
inhibition [1]: 28%

O=C1[C@@H]2C[C@@H](O)CN2C(=O)c2ccccc2N1Cc1ccc([N+](=O)[O-])cc1
inhibition [1]: 28%

O=C1[C@@H]2C[C@@H](O)CN2C(=O)c2ccccc2N1Cc1cccc2c1oc1ccccc12
inhibition [1]: 28%

O=C1[C@@H]2C[C@@H](O)CN2C(=O)c2ccccc2N1Cc1c(F)c(F)c(F)c(F)c1F
inhibition [1]: 28%

COC(=O)c1ccc(CN2C(=O)[C@@H]3C[C@@H](O)CN3C(=O)c3ccccc32)cc1
inhibition [1]: 28%

CN1C(=O)[C@@H]2C[C@@H](O)CN2C(=O)c2ccccc21
inhibition [1]: 28%

CCOC(=O)[C@H](CCc1ccccc1)N[C@H]1CCc2ccccc2N(CC(=O)O)C1=O [BENAZEPRIL]
IC50 (A549): 358 µM
IC50 [4]: 0.212 µM
IC50 (HEK293): 301 µM

O=C1Nc2ccccc2C(=O)N2C[C@H](O)C[C@@H]12
inhibition [1]: 57%

COc1ccc(CN2C(=O)[C@@H]3C[C@@H](O)CN3C(=O)c3ccccc32)cc1
inhibition [1]: 28%

NCCCC[C@H](N[C@@H](CCc1ccccc1)C(=O)O)C(=O)N1CCC[C@H]1C(=O)O [LISINOPRIL ANHYDROUS]
IC50 (A549): 307 µM
IC50 [4]: 0.262 µM
IC50 (HEK293): 443 µM

O=C1[C@@H]2C[C@@H](O)CN2C(=O)c2ccccc2N1Cc1cc(F)cc(F)c1Cl
inhibition [1]: 28%

COc1cccc(CN2C(=O)[C@@H]3C[C@@H](O)CN3C(=O)c3ccccc32)c1
inhibition [1]: 28%

O=C1[C@@H]2C[C@@H](O)CN2C(=O)c2ccccc2N1Cc1ccc(Br)cc1
Ratio IC50 [2]: 1000
Ratio IC50 [3]: 1000
IC50 (A549): 487 µM
IC50 [4]: 0.658 µM
inhibition [1]: 75%
IC50 (HEK293): 496 µM

O=C1[C@@H]2C[C@@H](O)CN2C(=O)c2ccccc2N1Cc1cccc(Br)c1
Ratio IC50 [2]: 1000
Ratio IC50 [3]: 1000
IC50 (A549): 400 µM
IC50 [4]: 0.418 µM
inhibition [1]: 86%
IC50 (HEK293): 398 µM

Nc1ccc(CN2C(=O)[C@@H]3C[C@@H](O)CN3C(=O)c3ccccc32)cc1
inhibition [1]: 28%

O=C(O)c1ccc(CN2C(=O)[C@@H]3C[C@@H](O)CN3C(=O)c3ccccc32)cc1
inhibition [1]: 28%

O=C1[C@@H]2C[C@@H](O)CN2C(=O)c2ccccc2N1Cc1ccc([N+](=O)[O-])c(Cl)c1
inhibition [1]: 28%

O=C1[C@@H]2C[C@@H](O)CN2C(=O)c2ccccc2N1Cc1cc(F)cc(F)c1
inhibition [1]: 28%

O=C1[C@@H]2C[C@@H](O)CN2C(=O)c2ccccc2N1Cc1cc(Br)cs1
Ratio IC50 [2]: 1000
Ratio IC50 [3]: 1000
IC50 (A549): 361 µM
IC50 [4]: 0.272 µM
inhibition [1]: 80%
IC50 (HEK293): 281 µM
